Test results from ChEMBL document CHEMBL2176911 (J Med Chem, 2012).
The source made the active and inactive calls. The rule behind the calls is not given here.

Experiments:
[1] = species on record: Mus musculus; experiment: Binding affinity to GSK3beta1 in mouse brain homogenate by Western blot analysis; assay type: tissue-based
How it was run: (§1)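 Bead pull-down from HT22 cell or mouse brain extracts, with ethanolamine beads lacking ligand as control. Specificity was tested by adding excess free inhibitor to the extracts before binding.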

[2] = molecular target: Dual specificity tyrosine-phosphorylation-regulated kinase 1A (Mus musculus) (UniProt Q61214); experiment: Inhibition of DYRK1A in mouse HT22 cells at 10 uM after 4 hrs; assay type: cell-based; conditions: HT-22
[3] = molecular target: Dual specificity tyrosine-phosphorylation-regulated kinase 1A (Mus musculus, UniProt Q61214); experiment: Binding affinity to DYRK1A in mouse brain homogenate after 3 hrs by competition affinity chromatographic analysis; assay type: tissue-based
How it was run: (§2)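 Mouse brain lysate applied to a KinAffinity matrix of mixed immobilized broad-spectrum kinase inhibitors at highest loading density, with increasing concentrations of free inhibitor added. […] Separate titrations of the immobilized ligands gave BC50 values.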

[4] = molecular target: Glycogen synthase kinase-3 alpha (Homo sapiens, UniProt P49840); experiment: Binding affinity to GSK3A
[5] = molecular target: Homeodomain-interacting protein kinase 3 (Homo sapiens, UniProt Q9H422); experiment: Binding affinity to HIPK3
[6] = Binding affinity to casein kinase 2
[7] = molecular target: Dual specificity tyrosine-phosphorylation-regulated kinase 1A (Mus musculus) (UniProt Q61214); experiment: Binding affinity to DYRK1A in mouse HT22 cell lysate by Western blot analysis; assay type: cell-free; conditions: HT-22; how it was run: as §1
[8] = molecular target: 1-phosphatidylinositol 3-phosphate 5-kinase (Mus musculus, UniProt Q9Z1T6); experiment: Binding affinity to phosphatidylinositol-3-phosphate 5-kinase type 3 in mouse brain homogenate after 3 hrs by competition affinity chromatographic analysis; assay type: tissue-based; how it was run: as §2
[9] = molecular target: Homeodomain-interacting protein kinase 2 (Homo sapiens) (UniProt Q9H2X6); experiment: Inhibition of human recombinant GST-tagged HIPK2 expressed in Escherichia coli at 10 uM after 30 mins
[10] = Inhibition of Leishmania major recombinant CK1 expressed in Escherichia coli using RRKHAAIGpSAYSITA as substrate and [gamma33P]ATP after 30 mins by scintillation counting
How it was run: (§3)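 Panel of purified kinases (recombinant from several species plus native enzymes), each assayed radiometrically over a range of inhibitor concentrations; IC50 in μM calculated from the dose-response curves.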

[11] = Inhibition of pig […] isolated from brain using RRKHAAIGpSAYSITA as substrate and [gamma33P]ATP after 30 mins by scintillation couting; set-up: species or system Sus scrofa; how it was run: as §3
[12] = molecular target: Glycogen synthase kinase-3 alpha (Mus musculus, UniProt Q2NL51); experiment: Binding affinity to GSK3A in mouse brain homogenate after 3 hrs by competition affinity chromatographic analysis; assay type: tissue-based; how it was run: as §2
[13] = molecular target: Protein VAC14 homolog (Mus musculus) (UniProt Q80WQ2); experiment: Binding affinity to VAC14 in mouse brain homogenate by Western blot analysis; assay type: tissue-based; how it was run: as §1
[14] = molecular target: T1, Dual specificity tyrosine-phosphorylation-regulated kinase 2 (Homo sapiens) (UniProt Q92630); experiment: Inhibition of human recombinant GST-tagged DYRK2 expressed in Escherichia coli using KKISGRLSPIMTEQ as substrate at 1 uM after 30 mins
T1 sequence (whole entry): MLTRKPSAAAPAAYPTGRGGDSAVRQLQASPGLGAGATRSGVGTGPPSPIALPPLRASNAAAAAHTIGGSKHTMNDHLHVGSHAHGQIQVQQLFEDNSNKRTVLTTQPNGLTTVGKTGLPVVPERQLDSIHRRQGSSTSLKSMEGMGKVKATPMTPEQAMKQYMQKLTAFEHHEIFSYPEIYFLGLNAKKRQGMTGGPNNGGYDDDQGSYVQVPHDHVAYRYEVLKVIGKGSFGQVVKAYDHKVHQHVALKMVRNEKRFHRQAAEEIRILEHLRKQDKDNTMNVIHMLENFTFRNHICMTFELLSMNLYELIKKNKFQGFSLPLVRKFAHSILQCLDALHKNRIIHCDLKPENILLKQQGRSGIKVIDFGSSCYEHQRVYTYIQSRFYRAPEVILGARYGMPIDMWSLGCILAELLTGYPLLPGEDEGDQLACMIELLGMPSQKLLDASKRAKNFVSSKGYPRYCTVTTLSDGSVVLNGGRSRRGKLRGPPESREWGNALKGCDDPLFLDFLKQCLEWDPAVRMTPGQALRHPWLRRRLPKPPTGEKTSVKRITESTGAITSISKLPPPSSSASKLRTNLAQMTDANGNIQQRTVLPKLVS

[15] = Inhibition of Plasmodium falciparum recombinant GSK3 expressed in Escherichia coli using YRRAAVPPSPSLSRHSSPHQ-phosphoS-EDEEE as substrate and [gamma33P]ATP after 30 mins by scintillation counting; how it was run: as §3
[16] = molecular target: Dual specificity protein kinase CLK3 (Homo sapiens, UniProt P49761); experiment: Binding affinity to CLK3
[17] = system: HT-22; experiment: Neuroprotective activity against glutamate-induced toxicity in mouse HT22 cells at 10 to 20 uM up to 48 hrs by MTS assay; assay type: functional, cell-based
[18] = system: HT-22; experiment: Neuroprotective activity against glutamate-induced toxicity in mouse HT22 cells after 24 hrs by MTS assay; assay type: functional, cell-based
[19] = molecular target: 1-phosphatidylinositol 3-phosphate 5-kinase (Mus musculus) (UniProt Q9Z1T6); experiment: Binding affinity to phosphatidylinositol-3-phosphate 5-kinase type 3 in mouse brain homogenate by Western blot analysis; assay type: tissue-based; how it was run: as §1
[20] = molecular target: Cyclin-dependent kinase 2/cyclin A (Homo sapiens, UniProt P24941); experiment: Inhibition of CDK2/cyclin A using [gamma33P]ATP after 30 mins by scintillation counting; assay type: protein-complex assay; how it was run: as §3
[21] = molecular target: Dual specificity tyrosine-phosphorylation-regulated kinase 3 (Homo sapiens) (UniProt O43781); experiment: Inhibition of human recombinant GST-tagged DYRK3 expressed in Escherichia coli using KKISGRLSPIMTEQ as substrate at 10 uM after 30 mins
[22] = molecular target: CDK9/cyclin T1 (Homo sapiens, UniProt P50750); experiment: Inhibition of human recombinant CDK9/cyclin T expressed in insect cell using YSPTSPSYSPTSPSYSPTSPSKKKK as substrate and [gamma33P]ATP after 30 mins by scintillation counting; how it was run: as §3
[23] = molecular target: Dual specificity protein kinase CLK1 (Mus musculus, UniProt P22518); experiment: Inhibition of mouse recombinant GST-tagged CLK1 expressed in Escherichia coli using GRSRSRSRSRSR as substrate and [gamma33P]ATP after 30 mins by scintillation counting; how it was run: as §3
[24] = molecular target: Dual specificity protein kinase CLK4 (Homo sapiens, UniProt Q9HAZ1); experiment: Binding affinity to CLK4
[25] = molecular target: Glycogen synthase kinase-3 alpha (Mus musculus) (UniProt Q2NL51); experiment: Binding affinity to GSK3alpha in mouse brain homogenate by Western blot analysis; assay type: tissue-based; how it was run: as §1
[26] = molecular target: 1-phosphatidylinositol 3-phosphate 5-kinase (Mus musculus) (UniProt Q9Z1T6); experiment: Binding affinity to phosphatidylinositol-3-phosphate 5-kinase type 3 in mouse HT22 cell lysate by Western blot analysis; assay type: cell-free; conditions: HT-22; how it was run: as §1
[27] = molecular target: Casein kinase II subunit alpha' (Mus musculus, UniProt O54833); experiment: Binding affinity to CSNK2A2 in mouse brain homogenate after 3 hrs by competition affinity chromatographic analysis; assay type: tissue-based; how it was run: as §2
[28] = system: HT-22; experiment: Inhibition of GSK3 in mouse HT22 cells at 10 uM after 4 hrs; assay type: cell-based
[29] = Inhibition of CK2 at 1 uM after 30 mins
[30] = molecular target: Glycogen synthase kinase-3 (Sus scrofa, UniProt B2LUN4+I6LNT8); experiment: Inhibition of pig GSK3alpha/beta isolated from brain using YRRAAVPPSPSLSRHSSPHQ-phosphoS-EDEEE as substrate and [gamma33P]ATP after 30 mins by scintillation counting; how it was run: as §3

O=C1NC(Nc2ccccc2)=N/C1=C\c1ccc2c(c1)OCO2
Activity [1]: Active | inhibition [2]: Active | Kd(free) [3]: 65 nM | Kd [4]: 550 nM | Kd [5]: 230 nM | Activity [6]: Active | Activity [7]: Active | Kd(free) [8]: 6010 nM | inhibition [9]: Active | IC50 [10]: ≥ 10000 nM | IC50 [11]: 30000 nM | Kd(free) [12]: 3274 nM | Activity [13]: Active | inhibition [14]: Active | IC50 [15]: > 10000 nM | Kd [16]: 1100 nM | Activity [17]: Active | Activity [18]: Dose-dependent effect | Activity [19]: Active | IC50 [20]: > 30000 nM | inhibition [21]: Active | IC50 [22]: 18000 nM | IC50 [23]: 71 nM | Kd [24]: 70 nM | Activity [25]: Active | Activity [26]: Active | Kd(free) [27]: 574 nM | inhibition [28]: inactive | inhibition [29]: Active | IC50 [30]: 410 nM
